Source: PubChem
OX1R antag-1: antagonists of human orexin 1 receptor | inhibition, % at 5 µM | O43613 | CHO/OX1R cells, Fluo-8 calcium fluorescence, orexin A | AID 434989 | 330,000 tested, 0.43% active;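 active = inhibition above its plate's threshold, mean inhibition of all tested compounds on the plate plus 3 SD, cut at about 37% in these data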
OX1R antag-2: blocks the human orexin 1 receptor; 330,000 tested, 1.8% active; O43613; OX1R-expressing cells, FRET antagonist read-out; inhibition, % at 6.6 µM; in the data active = inhibition mostly above about 38%, no sharp cut-off; inactive = mostly below about 40%
CHO parental Ca: signal in parental CHO cells, OX1R antagonist counter-screen; parental CHO-K1, ATP-induced calcium, Fluo-8 fluorescence; inhibition, % at 5.6 µM; 330,000 tested, 0.63% active;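 active = inhibition above that plate's mean sample inhibition plus 3 SD, cut at about 26% in these data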
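Material: Parental CHO cells | Reagent: ATP | Compound dosing: Single nominal dose of 5.6 µM per compound | Detection: Intracellular calcium via Fluo-8 no-wash fluorescent dye | Read-out: % inhibition of ATP-induced calcium mobilization | Benchmarks: Low control ATP plus DMSO, high control DMSO only | Replicates: Singlicate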
GPR7 antagonist: human neuropeptides B/W receptor 1 antagonism | P48145 | GPR7-expressing cells, fluorescence antagonist assay | inhibition, % at 4.4 µM | 290,000 tested, 1.1% active | AID 1861; in the data active = inhibition above about 16%, passing the limit was not always enough;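 note: cells stimulated with the agonist NPW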
Target sequence (P48145 whole entry, looked up): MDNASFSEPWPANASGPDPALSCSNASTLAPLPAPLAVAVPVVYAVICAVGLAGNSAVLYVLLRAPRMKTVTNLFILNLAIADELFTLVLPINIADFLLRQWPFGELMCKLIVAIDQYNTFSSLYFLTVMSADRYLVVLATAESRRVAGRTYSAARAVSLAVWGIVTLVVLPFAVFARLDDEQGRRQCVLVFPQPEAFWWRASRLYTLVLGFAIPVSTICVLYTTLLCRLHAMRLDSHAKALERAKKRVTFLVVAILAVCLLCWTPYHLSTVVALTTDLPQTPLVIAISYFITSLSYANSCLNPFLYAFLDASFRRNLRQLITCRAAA
MPTP block: blocks calcium-induced mitochondrial swelling. AID 602449. isolated mouse mitochondria, Ca2+ swelling absorbance, 30 min. inhibition, % at 10 µM. 360,000 tested, 1.4% active;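 active = inhibition of 50% or more, scaled per plate between neutral and stimulator controls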
Numbers stand for hits; n = inactive; x = no result given. Hits are enriched below; roughly 3.8% of the tested compounds scored in any of these assays.

SMILES	OX1R antag-1	OX1R antag-2	CHO parental Ca	GPR7 antagonist	MPTP block
O=C(Nc1nccs1)C1CCCN1S(=O)(=O)c1ccc(Cl)cc1 (stereo not given)	n	n	n	n	n
O=C(Nc1ccc(OC(=O)c2ccco2)cc1)c1ccco1	n	n	n	n	n
Cn1c(=O)n(C)c2cc([N+](=O)[O-])c(N3CCN(S(=O)(=O)c4ccc5ccccc5c4)CC3)cc21	n	n	n	n	n
CCCCCNC(=O)c1ccc2c(=O)[nH]c3c(C(=O)NCC4CCCO4)sc(=S)n3c2c1 (stereo not given)	n	79.3	n	n	n
NN=C1c2cc([N+](=O)[O-])ccc2-c2ccc([N+](=O)[O-])cc21	x	x	x	n	x
CCOc1ccc(S(=O)(=O)N2CCN(C(=O)c3ccc(C)c(S(=O)(=O)N4CCOCC4)c3)CC2)cc1	n	n	n	x	n
CCn1c(-c2ccc(F)cc2)n[nH]c1=S	n	n	n	n	n
CCN(CC)c1ccc(/C=C/C(=O)c2ccc(Br)cc2)cc1	99	n	91	n	n
COCCn1c(N/N=C(C)/C=C/c2ccccc2)nc2c1c(=O)[nH]c(=O)n2C	n	n	n	n	x
COc1cccc(NC(=S)NC(C)c2ccc(OC)c(OC)c2)c1 (stereo not given)	n	75	n	n	n
Cc1nnc(N/N=C/c2ccc(-c3ccccc3F)o2)n1N	n	57	n	n	n
O=S(=O)(Nc1ncccn1)c1ccc(NC(=S)N2CCN(c3cccc(C(F)(F)F)c3)CC2)cc1	n	n	n	n	n
CC(C)N(Cc1nc(-c2ccccc2)no1)C(=O)c1ccc2c(c1)OCO2	n	50	n	n	n
Cc1ccc(/C=C/c2nnc(-c3cccs3)o2)cc1	n	41.9	n	n	n
CN(C)CC(CCC(CN(C)C)C(=O)c1ccccc1)C(=O)c1ccccc1 (stereo not given)	x	x	x	38	n
Cc1cccc(C)c1NC(=O)c1cc(S(=O)(=O)N2CCc3ccccc32)cn1C	n	n	n	n	n
COc1ccc(N2CCN(C(=O)C3CCN(C(=O)c4ccc([N+](=O)[O-])cc4)CC3)CC2)cc1	n	51	n	n	n
Cc1ccc(-c2nc3ncccc3o2)cc1NC(=O)c1cc2ccccc2o1	n	n	n	n	n
CC[C@@]1(C(=O)OC)N[C@H](CN(C)C(=O)c2ccc(C)cc2)[C@@H]2C(=O)N(Cc3ccccc3)C(=O)[C@@H]21	n	n	n	x	n
O=[N+]([O-])c1ccc(Sc2nc3ccccc3o2)c([N+](=O)[O-])c1	n	36.8	n	n	n
O=C1/C(=C\c2c(NCCOCCO)nc3ccccn3c2=O)SC(=S)N1Cc1ccco1	n	n	34.4	n	n
CSc1nccc(-c2nn(-c3ccc(C)cc3)ccc2=O)n1	n	n	n	n	n
O=C1NC[C@@H](CCCCN2C[C@H](Cc3ccccc3)N(Cc3ccccc3)C(=O)C2=O)N(Cc2ccccc2)C1=O	x	x	x	x	n
Cc1ccc(NC(=O)CN(C)C(=O)Cc2c(Cl)cccc2Cl)cc1	n	n	n	n	n
CN(C(=O)Nc1ccc(Cl)c(Cl)c1)c1ccccc1C(=O)O	n	n	35	n	n
SMILES	OX1R antag-1	OX1R antag-2	CHO parental Ca	GPR7 antagonist	MPTP block
CCOc1ccc2c(c1)sc(N)[n+]2Cc1cc(C)cc2cccnc12	n	n	n	35	n
COc1ccc(S(=O)(=O)NCC2CCC(C(=O)NCC(OC)OC)CC2)cc1 (stereo not given)	n	n	n	n	n
O=C1C(Cl)=C(NC(=O)c2ccccc2)C(=O)C(Cl)=C1NC(=O)c1ccccc1	n	48.5	n	n	n
CCOc1ccccc1N(C(=O)c1snc(C(N)=O)c1N)C(C(=O)NC1CCCC1)c1ccco1 (stereo not given)	n	n	n	20.9	n
O=C(COC(=O)c1ccccc1)Nc1ncc([N+](=O)[O-])s1	n	37	n	x	n
O=C(N/N=C/c1ccccc1O)c1ccc2c(c1)OCO2	n	n	n	n	n
CN(C)C(=O)C1CCC(=O)N1Cc1cccs1 (stereo not given)	n	n	n	16	n
COc1ccc(C2c3[nH]c4ccccc4c3CCN2Cc2cccn2-c2ncccn2)cc1C (stereo not given)	n	n	n	29.8	n
O=C(CSc1ccc(Br)cc1)N1CCN(S(=O)(=O)c2ccccc2)CC1	n	n	n	n	n
O=C(/C=C/c1ccccc1Cl)Nc1cccc(O)c1	n	n	n	22	n
COc1ccc(-n2ccnc2)cc1	n	n	n	n	n
CCCCSc1cnn(-c2ccccc2)c(=O)c1SCCCC	n	n	29.6	n	n
CC(=O)Nc1ccc(/C=C2\CCc3ccccc3C2=O)cc1	n	n	n	n	n
COc1cccc(NC(=O)COC(=O)C2CC2)c1	n	n	n	x	n
C=CCOC(=O)C1C(=O)CC(C)(O)C(C(=O)OCC=C)C1c1ccc(N(C)C)cc1 (stereo not given)	n	n	n	n	n
O=C(CSCC(=O)NC1CC1)Nc1ccc2ccccc2c1	x	x	x	20.0	n
